MCL1 BIM primary: inhibitors of MCL1 binding to BIM-BH3, primary screen, biochemical, fluorescence polarization | 320,000 compounds, 0.68% hits | GST-MCL1 / FITC-Bim-BH3 fluorescence polarization | Induced myeloid leukemia cell differentiation protein Mcl-1 (Homo sapiens), Q07820 | AID 2057, 2009 | inhibition, % at 10.9 µM;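 active means inhibition above the mean inhibition of all tested compounds plus 3 SD, set per campaign, cut at about 40% in these data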;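 further: 0% = DMSO wells and 100% = unlabeled Bim-BH3 peptide control; higher means more loss of mP so more displacement of Bim peptide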
Target sequence (Q07820 whole entry, looked up): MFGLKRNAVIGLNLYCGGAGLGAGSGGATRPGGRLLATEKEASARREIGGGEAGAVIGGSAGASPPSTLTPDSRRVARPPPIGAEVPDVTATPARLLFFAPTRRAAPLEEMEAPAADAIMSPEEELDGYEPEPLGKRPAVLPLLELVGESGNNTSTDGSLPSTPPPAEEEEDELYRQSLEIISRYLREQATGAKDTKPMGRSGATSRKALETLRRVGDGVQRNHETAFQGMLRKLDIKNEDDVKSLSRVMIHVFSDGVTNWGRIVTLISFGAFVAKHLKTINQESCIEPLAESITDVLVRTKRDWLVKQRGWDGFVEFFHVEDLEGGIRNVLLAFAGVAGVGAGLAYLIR
EBV gp42 block: Epstein-Barr virus gp42 inhibitors, primary screen, biochemical, uHTS, fluorescence polarization. Fluorescence polarization binding assay, mP read-out. inhibition, % (tested at 21.74 µM). 220,000 compounds, 0.42% hits; in the data active means inhibition above about 50%
Target sequence (Q1HVG2 whole entry, looked up): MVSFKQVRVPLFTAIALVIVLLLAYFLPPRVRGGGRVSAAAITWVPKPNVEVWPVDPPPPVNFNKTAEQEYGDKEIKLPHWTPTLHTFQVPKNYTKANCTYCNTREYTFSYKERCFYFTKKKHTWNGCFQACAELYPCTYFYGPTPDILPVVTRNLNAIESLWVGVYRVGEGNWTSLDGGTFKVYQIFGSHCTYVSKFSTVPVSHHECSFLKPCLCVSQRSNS
Mcl1 Bid PPI: Mcl-1/Bid binding inhibitors, primary screen, biochemical, TR-FRET, 1536-well; Induced myeloid leukemia cell differentiation protein Mcl-1 (Homo sapiens), Q07820; TR-FRET Mcl-1/Bid-Dy647 peptide binding; inhibition, % at 21.7 µM; 220,000 compounds, 0.97% hits; AID 1021, 2008;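 active means compounds that cut the binding signal by more than half at the single screening dose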;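 further: His-tagged Mcl-1 with europium anti-His antibody binding Bid BH3 peptide; 0% = Mcl-1 plus peptide wells and 100% = peptide-only wells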
Mcl1 Noxa PPI: Mcl-1/Noxa binding inhibitors, primary screen, biochemical, TR-FRET, 1536-well | Induced myeloid leukemia cell differentiation protein Mcl-1 (Homo sapiens), Q07820 | TR-FRET Mcl-1/Noxa peptide binding, 2 h | inhibition, % at 21.7 µM | 220,000 compounds, 1.5% hits | AID 1022, 2008;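 active means compounds that cut the protein-peptide binding signal by more than 50% relative to plate controls in a single-dose test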;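 further: His-tagged Mcl-1 with rhodamine Noxa BH3 peptide and terbium anti-His antibody; 0% = Mcl-1 plus Noxa peptide wells and 100% = peptide-only wells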
Mcl-1 Bim block: inhibitors of Bim peptide binding to Mcl-1, primary screen, biochemical, bead-based flow cytometry, multiplex | Induced myeloid leukemia cell differentiation protein Mcl-1 (Homo sapiens), Q07820 | Bim peptide-Mcl-1 binding | inhibition, % at 10 µM | 190,000 compounds, 0.1% hits; in the data active means inhibition above about 40%;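 further: 0% = no compound tracer wells and 100% = peptide blocker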
RBBP9 inhibitor: human RBBP9 inhibitors, primary screen, biochemical, fluorescence polarization, FP-Rh probe, HTS. recombinant RBBP9. inhibition, % at 7.94 µM. 220,000 compounds, 0.2% hits. AID 1515, 2009;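 active means inhibition above the campaign mean of all tested compounds plus 3 SD, cut at about 14% in these data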;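 further: plate controls were DMSO wells with RBBP9 for no effect and wells lacking RBBP9 protein for full effect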
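System: RBBP9 protein / Quantity: 2.5 µM RBBP9 dispensing solution, before mixing / Also added: Serine-hydrolase probe FP-Rh, 375 nM pre-mixing / Dosing: 7.94 µM single dose, 0.794% DMSO / Timing: enzyme-compound preincubation 30 min, then probe labeling 45 min, 25 °C / Signal: FP readout at 525/598 nm / Controls: DMSO-treated enzyme wells and wells lacking RBBP9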
* marks the source's active call; other numbers are inactive results; x = not tested or not shown. Compounds with a hit are over-represented: about 2.2% of the library has one in this group of screens.

SMILES	MCL1 BIM primary	EBV gp42 block	Mcl1 Bid PPI	Mcl1 Noxa PPI	Mcl-1 Bim block	RBBP9 inhibitor
CCOc1ccccc1C1SCC(=O)Nc2c1c(=O)[nH]n2C(CC)CC (stereo not drawn)	-2	-4	-23	11	-2	-3
CC(C)(C)n1c(O)c(C=Nc2ccc3c(c2)CCC3)c(=O)[nH]c1=O	-2	10	-7	71*	-3	5
Cc1ccc(-c2ccc(=O)n(CC(=O)N3CCC4(CC3)OCCO4)n2)cc1	2	-2	4	19	-3	-7
CCOP(=O)(OCC)C(O)c1ccc(N(C)C)cc1 (stereo not drawn)	8	-27	58*	-2	x	1
CC(C)NC(=O)Cn1cc(C(=O)c2ccccc2F)c2ccccc21	-2	-13	-24	-1	0	-6
COc1ccc(OCC(=O)N2CCN(CC3CC4C=CC3C4)CC2)cc1 (stereo not drawn)	5	-9	32	22	0	-10
COc1ccc(C2SCC(=O)Nc3c2c(C)nn3C2CCOC(C)(C)C2)cc1OC (stereo not drawn)	3	-7	-15	-1	0	-7
CN1C(=O)C(Cc2nc3ccccc3c(=O)n2-c2ccccc2)c2ccccc21 (stereo not drawn)	4	-9	-31	5	-2	-6
CN1C(=O)N(C)C(=O)C2(Cc3c(ccc4ccccc34)N(C)C2)C1=O	4	-11	-74	51*	-1	1
CCCC/C(C)=C/[C@@H](NP(=O)(c1ccccc1)c1ccccc1)c1ccccc1	6	0	11	12	-1	-8
Cc1nc2c(=O)n(C)c(=O)nc-2n(C)n1	-2	-7	-9	-10	2	-7
O=C1Nc2ccccc2C1Cc1nc2ccccc2c(=O)n1-c1ccccc1 (stereo not drawn)	-1	4	54*	27	x	4
CCN1C(=O)/C(=C/c2ccc3c(c2)CCN3CCCCl)C(=O)NC1=S	26	-1	-73	81*	-2	4
O=P(O)(O)C#Cc1ccccc1	x	-7	96*	12	-4	-1
C=CCC1(CN2CCCCCC2=O)C(=O)NC(=O)NC1=O	8	-19	61*	-12	1	-6
CCOC(=O)C(O)(c1ccc(NC(=O)NC2CCCCC2)cc1)C(F)(F)F (stereo not drawn)	-2	-16	-14	-13	-3	0
CCCOP(=O)(OCCC)C(NC(=O)c1ccccc1)=C(Cl)Cl	4	-6	91*	-8	0	-3
COc1ccc(CCNC(=O)COC(=O)Cc2ccccc2)cc1	-27	-5	78*	7	-7	-6
Cc1ccc(-c2nc(N(C)C3CCN(C)CC3)c3ccccc3n2)cc1	3	6	7	63*	-2	6
CC(Cc1ccccc1)NCC(=O)Nc1cc(N(C)C)nc2ccccc12 (stereo not drawn)	7	-21	72*	29	x	1
COC(=O)C1=C(c2cccc(C#N)c2)C[C@@H]2CC[C@H]1N2C(=O)N1CCC(C)CC1	3	x	x	x	x	x
c1ccc2c(c1)CNc1ccccc1O2	8	-12	-40	2	0	-6
COc1cc(O)c(C(=O)O)c(-c2cc(O)c(O)cc2C)c1	28	-10	-36	93*	x	x
Cc1cccc(OP(N)(=O)Oc2cccc(C)c2C)c1C	4	-14	-15	-8	x	-7
CCC(=NCC1CCCO1)c1c(O)n(-c2ccccc2C)c(=O)[nH]c1=O (stereo not drawn)	12	-25	-10	-11	x	-1
SMILES	MCL1 BIM primary	EBV gp42 block	Mcl1 Bid PPI	Mcl1 Noxa PPI	Mcl-1 Bim block	RBBP9 inhibitor
CCOC(=O)c1ccc(N2C(=O)CC(N3CCC(C#N)(c4ccccc4)CC3)C2=O)cc1 (stereo not drawn)	6	-10	-5	16	0	-1
O=C1NC(=S)N(C2CC2)C(=O)/C1=C/c1ccc2c(c1)CCN2CCCCl	17	17	88*	109*	-1	-5
CC(C)CNC(=O)c1c(N)n(Cc2ccco2)c2nc3ccccc3nc12	23	12	33	87*	1	1
CN1c2ccccc2Oc2ccccc21	10	-22	-11	69*	-5	-1
Cc1cccc(N2C(=O)/C(=C/c3ccc(CN(CCC#N)S(C)(=O)=O)o3)C(=O)NC2=S)c1	13	-10	4	53*	2	1
COP(=O)(CC(=O)O)c1ccccc1 (stereo not drawn)	0	-17	-15	0	95*	8
CN(C=O)CP(=O)(O)CN(C)C=O	2	-14	60*	6	-2	-8
O=C1NC(=S)N(c2ccc(F)cc2)C(=O)/C1=C\c1ccoc1	x	-33	37	79*	0	-5
NC(=O)c1c(NC(=O)c2ccc(S(=O)(=O)N(CCCl)CCCl)cc2)sc2c1CCCCC2	3	-22	-3	4	-3	-6
Cc1ccc2c(c1)=NC(=O)/C(=C/c1c(O)[nH]c(=O)[nH]c1=O)C=2	-3	-1	-116	1	x	-5
CN1OC[C@@H]2COc3ccc4ccccc4c3[C@@H]21	-3	7	5	12	-1	-4
c1cncc(C2CCCCN2)c1 (stereo not drawn)	18	-2	61*	14	x	-4
COC(=O)C1=C(c2ccc(F)cc2F)C[C@@H]2CC[C@H]1N2C(=O)NC(C)C	1	x	x	x	x	x
O=C1c2ccccc2C(=O)N1Cc1nc2ccccc2c(=O)n1-c1cccnc1	0	-10	73*	40	-1	-9
C[C@]12CC[C@@H]3c4ccc(O)c(O)c4CC[C@H]3[C@@H]1CC[C@@H]2O	14	-15	-76	64*	4	-2
CCn1nc(-c2ccccc2)nc2c(=O)n(C)c(=O)nc1-2	148*	98*	-20	-9	5	-11
CN1CCN(c2cccc3c2C(=O)c2ccccc2C3=O)CC1	x	21	-8	47	-6	-2
CCOP(=O)(OCC)C(O)c1ccc(Br)cc1 (stereo not drawn)	-6	-15	5	18	-6	-6
C=CCC1(CN2CCCC2=O)C(=O)NC(=O)NC1=O	2	7	-2	8	-1	-10
CC(C(=O)c1c[nH]c2ccccc12)N1CCN(C(=O)c2ccco2)CC1 (stereo not drawn)	-10	-13	-31	6	x	-7

Screens from PubChem BioAssay.
